≈ marks a conversion by molar mass, not a printed value. Bridge positions count the residues as written; N and C are the ends. Square brackets hold non-standard residues; d marks the D form. Peptide text beside a SMILES is read from it. * marks the point of attachment. Gly(octyl) = CCCCCCCC[C@H](N)C(=O)O; Octanoyl = CCCCCCCC(=O)*; Dab = NCC[C@H](N)C(=O)O
Columns and labels:
Klebsiella pneumoniae [1] = test: Antibacterial activity against Klebsiella pneumoniae ATCC BAA-2146 expressing NDM-1 after 18 hrs by 2 fold serial dilution method; type: functional
Outline: (§1)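 Overnight cultures at 37 °C in nutrient or Mueller Hinton broth with shaking were diluted 50-fold in MHB and grown 1.5–3 h to mid-log phase. The inoculum was 5×10^5 CFU/mL in MHB. Compounds were 2-fold serially diluted, final 32 to 0.015 μg/mL. After 18 h at 37 °C, the MIC was read visually as the lowest concentration with no visible growth.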

Escherichia coli = test: Antibacterial activity against Escherichia coli ATCC 25922 after 18 hrs by 2 fold serial dilution method; type: functional
Outline: (§2)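 Overnight cultures in nutrient or Mueller Hinton broth at 37 °C with shaking, diluted 50-fold into fresh MHB and grown 1.5–3 h to mid-log. Inoculum 5×10^5 CFU/mL in 2-fold serial dilutions, final range 32 to 0.015 μg/mL. MIC read visually after 18 h at 37 °C as the lowest concentration with no visible growth.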

Klebsiella pneumoniae [2] = test: Antibacterial activity against multidrug resistant Klebsiella pneumoniae ATCC 700603 after 18 hrs by 2 fold serial dilution method; type: functional; outline: as §1
Pseudomonas aeruginosa [3] = test: Antibacterial activity against Pseudomonas aeruginosa ATCC 27853 after 18 hrs by 2 fold serial dilution method; type: functional; outline: as §2
Pseudomonas aeruginosa [4] = test: Antibacterial activity against clinical isolate polymyxin resistant Pseudomonas aeruginosa PA9704 after 18 hrs by 2 fold serial dilution method; type: functional
Outline: (§3)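 Polymyxin-resistant clinical isolates were grown overnight at 37 °C in NB or MHB with shaking, diluted 50-fold in MHB and grown 1.5–3 h to mid-log phase. The inoculum was 5×10^5 CFU/mL. Compounds were 2-fold broth serial dilutions, final 32 to 0.015 μg/mL; the polymyxin controls ran 128–0.06 μg/mL. The MIC was the lowest concentration with no visible growth after 18 h at 37 °C.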

Pseudomonas aeruginosa [5] = test: Antibacterial activity against clinical isolate polymyxin resistant Pseudomonas aeruginosa FADDI-PA070 after 18 hrs by 2 fold serial dilution method; type: functional; outline: as §3
Klebsiella pneumoniae [6] = test: Antibacterial activity against clinical isolate carbapenem and polymyxin resistant Klebsiella pneumoniae Koprana 100650661:1 after 18 hrs by 2 fold serial dilution method; type: functional; outline: as §3
Klebsiella pneumoniae [7] = test: Antibacterial activity against clinical isolate carbapenem and polymyxin resistant Klebsiella pneumoniae 138-16357-20362 after 18 hrs by 2 fold serial dilution method; type: functional; outline: as §3
Acinetobacter baumannii [8] = test: Antibacterial activity against clinical isolate carbapenem and polymyxin resistant Acinetobacter baumannii Ptyela 100734512:2 after 18 hrs by 2 fold serial dilution method; type: functional; outline: as §3
Klebsiella pneumoniae [9] = test: Antibacterial activity against Klebsiella pneumoniae ATCC 13883 after 18 hrs by 2 fold serial dilution method; type: functional; outline: as §2
Staphylococcus aureus = test: microbe, parasite or virus in culture; conditions: ATCC 25923, 18 h
Acinetobacter baumannii [10] = test: Antibacterial activity against Acinetobacter baumannii ATCC 19606 after 18 hrs by 2 fold serial dilution method; type: functional; outline: as §2
[11] = Cytotoxicity against human HepG2 cells after 24 hrs by resazurin assay; type: cell-based; conditions: HepG2 cells
[12] = Klebsiella pneumoniae, 700603, 18 h

Compound	MIC (Klebsiella pneumoniae [1]; ATCC BAA-2146, 18 h)	MIC (Escherichia coli; ATCC 25922, 18 h)	MIC (Klebsiella pneumoniae [2]; [12])	MIC (Pseudomonas aeruginosa [3]; ATCC 27853, 18 h)	MIC (Pseudomonas aeruginosa [4]; PA9704, 18 h)	MIC (Pseudomonas aeruginosa [5]; FADDI-PA070, 18 h)	MIC (Klebsiella pneumoniae [6]; Koprana 100650661:1, 18 h)	MIC (Klebsiella pneumoniae [7]; 138-16357-20362, 18 h)	MIC (Acinetobacter baumannii [8]; Ptyela 100734512:2, 18 h)	MIC (Klebsiella pneumoniae [9]; ATCC 13883, 18 h)	MIC (Staphylococcus aureus)	MIC (Acinetobacter baumannii [10]; ATCC 19606, 18 h)	further results
CCCCCCCC(=O)N[C@@H](CCN)C(=O)N[C@H](C(=O)N[C@@H](CCN)C(=O)N[C@H]1CCNC(=O)[C@H]([C@@H](C)O)NC(=O)[C@H](CCN)NC(=O)[C@H](CCNC(=O)[C@@H](N)CCCNC(=N)N)NC(=O)[C@H](CC(C)C)NC(=O)[C@@H](Cc2ccccc2)NC(=O)[C@H](CCN)NC1=O)[C@@H](C)O	1 µg/mL (≈ 0.743 µM)	0.5 µg/mL (≈ 0.372 µM)	0.5 µg/mL (≈ 0.372 µM)	2 µg/mL (≈ 1.49 µM)	> 32 µg/mL	> 32 µg/mL	> 32 µg/mL	> 32 µg/mL	> 32 µg/mL	4 µg/mL (≈ 2.97 µM)	> 32 µg/mL	4 µg/mL (≈ 2.97 µM)	–
GENTAMICIN	–	–	–	–	–	–	–	–	–	–	–	–	MIC (Klebsiella pneumoniae [1]): > 32 µg/mL; MIC (Escherichia coli): 0.25 µg/mL; MIC (Klebsiella pneumoniae [2]): 8 µg/mL; MIC (Pseudomonas aeruginosa [3]): 1 µg/mL; MIC (Pseudomonas aeruginosa [4]): > 32 µg/mL; MIC (Pseudomonas aeruginosa [5]): 32 µg/mL; MIC (Klebsiella pneumoniae [6]): > 32 µg/mL; MIC (Klebsiella pneumoniae [7]): 1 µg/mL; MIC (Acinetobacter baumannii [8]): > 32 µg/mL; MIC (Klebsiella pneumoniae [9]): 0.25 µg/mL; MIC (Acinetobacter baumannii [10]): 32 µg/mL
CCCCCCCC(=O)N[C@@H](CCN)C(=O)N[C@H](C(=O)N[C@@H](CCN)C(=O)N[C@H]1CCNC(=O)[C@H]([C@@H](C)O)NC(=O)[C@H](CCN)NC(=O)[C@H](Cc2ccc(N)cc2)NC(=O)[C@H](CC(C)C)NC(=O)[C@@H](Cc2ccccc2)NC(=O)[C@H](CCN)NC1=O)[C@@H](C)O	2 µg/mL (≈ 1.6 µM)	0.5 µg/mL (≈ 0.4 µM)	1 µg/mL (≈ 0.799 µM)	8 µg/mL (≈ 6.39 µM)	> 32 µg/mL	32 µg/mL (≈ 25.6 µM)	> 32 µg/mL	> 32 µg/mL	> 32 µg/mL	8 µg/mL (≈ 6.39 µM)	> 32 µg/mL	4 µg/mL (≈ 3.2 µM)	–
CN[C@@H](CC(C)C)C(=O)N[C@H]1C(=O)N[C@@H](CC(N)=O)C(=O)N[C@H]2C(=O)N[C@H]3C(=O)N[C@H](C(=O)N[C@@H](C(=O)O)c4cc(O)cc(O)c4-c4cc3ccc4O)[C@H](O)c3ccc(c(Cl)c3)Oc3cc2cc(c3O[C@H]2O[C@@H](CO)[C@H](O)[C@@H](O)[C@@H]2O[C@@H]2C[C@@](C)(N)[C@@H](O)[C@@H](C)O2)Oc2ccc(cc2Cl)[C@H]1O	–	–	–	–	–	–	–	–	–	–	–	–	CC50 at 24 h [11]: > 300 µM
CCCCCCCC[C@@H]1NC(=O)[C@@H](Cc2ccccc2)NC(=O)[C@H](CCN)NC(=O)[C@@H](NC(=O)[C@H](CCN)NC(=O)[C@@H](NC(=O)[C@H](CCN)NC(=O)CCCCCCC)[C@@H](C)O)CCNC(=O)[C@H]([C@@H](C)O)NC(=O)[C@H](CCN)NC(=O)[C@H](CCN)NC1=O (Octanoyl-[Dab]T[Dab][Dab][Dab][dF][Gly(octyl)][Dab][Dab]T; lactam 4-C)	–	–	–	1 µg/mL (≈ 0.803 µM)	–	–	–	–	–	4 µg/mL (≈ 3.21 µM)	–	2 µg/mL (≈ 1.61 µM)	–
CCCCCCCC(=O)N[C@@H](CCN)C(=O)N[C@H](C(=O)N[C@@H](CCN)C(=O)N[C@H]1CCNC(=O)[C@H]([C@@H](C)O)NC(=O)[C@H](CCN)NC(=O)[C@H](CCCNC(=N)N)NC(=O)[C@H](CC(C)C)NC(=O)[C@@H](Cc2ccccc2)NC(=O)[C@H](CCN)NC1=O)[C@@H](C)O	0.5 µg/mL (≈ 0.401 µM)	0.25 µg/mL (≈ 0.201 µM)	0.5 µg/mL (≈ 0.401 µM)	1 µg/mL (≈ 0.803 µM)	> 32 µg/mL	32 µg/mL (≈ 25.7 µM)	> 32 µg/mL	> 32 µg/mL	32 µg/mL (≈ 25.7 µM)	4 µg/mL (≈ 3.21 µM)	> 32 µg/mL	0.5 µg/mL (≈ 0.401 µM)	–

Source: ChEMBL document CHEMBL3774373, “Activity and Predicted Nephrotoxicity of Synthetic Antibiotics Based on Polymyxin B” (J Med Chem, 2016)
